This is a sample that favours compounds with a hit; in the whole collection about 1.7% have one here.
Apaf-1 inh: inhibitors of human Apaf-1 apoptosome | O14727 | reconstituted apoptosome caspase-3 activity, DEVD-Rh110 fluorescence | inhibition, % at 20 µM | 0.71% of 330,000 active; active = inhibition of at least 40% at 20 µM;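 note: plate controls were DMSO wells for no effect and DEVD-CHO caspase inhibitor wells for full effect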
Target sequence (O14727 whole entry, looked up): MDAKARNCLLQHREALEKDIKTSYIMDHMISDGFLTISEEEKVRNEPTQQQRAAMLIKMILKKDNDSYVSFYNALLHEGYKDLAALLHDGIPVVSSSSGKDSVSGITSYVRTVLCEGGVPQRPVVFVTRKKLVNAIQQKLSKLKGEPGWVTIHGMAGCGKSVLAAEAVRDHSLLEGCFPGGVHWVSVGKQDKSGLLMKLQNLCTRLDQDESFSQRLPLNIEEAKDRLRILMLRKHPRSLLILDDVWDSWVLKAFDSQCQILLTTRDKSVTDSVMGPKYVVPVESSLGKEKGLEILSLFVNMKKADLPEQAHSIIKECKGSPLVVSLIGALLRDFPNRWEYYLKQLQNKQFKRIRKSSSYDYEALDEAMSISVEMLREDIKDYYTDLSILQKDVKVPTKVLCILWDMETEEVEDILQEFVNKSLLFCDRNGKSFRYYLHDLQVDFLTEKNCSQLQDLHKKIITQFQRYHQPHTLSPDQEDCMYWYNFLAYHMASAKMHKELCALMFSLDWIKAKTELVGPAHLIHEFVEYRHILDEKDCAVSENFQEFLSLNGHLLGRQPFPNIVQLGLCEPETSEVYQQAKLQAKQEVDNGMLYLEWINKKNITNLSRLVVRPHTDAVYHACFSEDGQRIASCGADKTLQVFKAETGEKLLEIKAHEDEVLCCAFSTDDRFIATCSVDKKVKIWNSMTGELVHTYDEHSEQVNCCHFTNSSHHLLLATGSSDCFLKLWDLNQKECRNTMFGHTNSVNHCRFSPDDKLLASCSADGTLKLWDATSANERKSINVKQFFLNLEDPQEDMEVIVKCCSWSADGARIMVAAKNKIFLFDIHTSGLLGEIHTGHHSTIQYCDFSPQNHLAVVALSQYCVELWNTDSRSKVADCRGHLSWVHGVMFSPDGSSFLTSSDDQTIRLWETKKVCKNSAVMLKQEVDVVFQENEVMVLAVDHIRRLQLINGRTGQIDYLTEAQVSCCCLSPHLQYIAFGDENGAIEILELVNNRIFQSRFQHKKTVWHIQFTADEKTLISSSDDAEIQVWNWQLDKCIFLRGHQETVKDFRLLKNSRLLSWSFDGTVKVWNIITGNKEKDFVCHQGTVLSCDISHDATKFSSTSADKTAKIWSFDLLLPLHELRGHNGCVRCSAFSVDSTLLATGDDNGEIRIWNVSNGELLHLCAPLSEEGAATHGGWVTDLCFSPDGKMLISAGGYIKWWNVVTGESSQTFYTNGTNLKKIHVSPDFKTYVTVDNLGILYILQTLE
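Material: reconstituted apoptosome with Apaf-1, cytochrome c, caspase-9, procaspase-3, dATP; medium: pH 7.5 Hepes buffer with CHAPS, BSA, DTT; also added: cytochrome c and DEVD-Rh110 substrate; timing: 30 min plus 50 min, RT; signal: Rh110 fluorescence intensity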
PREPL inh: inhibitors of human prolyl oligopeptidase-like enzyme PREPL | AID 2751 | inhibition, % at 5.96 µM | 0.68% of 320,000 active | recombinant PREPL, fluorescence polarization activity-based probe; in the data active = inhibition above about 43%;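 note: 0% = enzyme with DMSO and 100% = wells lacking enzyme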
ZTA counter: blocks Epstein-Barr virus ZTA, an EBNA-1 counter-screen. ZTA-DNA binding, fluorescence polarization. P03206. 0.15% of 320,000 active. inhibition, % at 11 µM; in the data active = inhibition above about 33%
UBC13 polyUb: human UBC13 polyubiquitination inhibition; AID 485273; 0.47% of 330,000 active; inhibition, % at 20 µM; UBC13 polyubiquitin chain formation, TR-FRET; P61088; in the data active = inhibition above about 45%, passing the limit was not always enough; inconclusive = no clear call, values can overlap the other calls
EBNA-1 inhibitor: blocks EBNA-1 binding to DNA; inhibition, % at 14.8 µM; 0.34% of 300,000 active; EBNA-1 DNA binding, fluorescence polarization; in the data active = inhibition above about 28%
Casp3 counter: inhibits human caspase-3 in UBC13 counter-screen. shares compounds with UBC13 polyUb. Recombinant caspase-3, Caspase-Glo 3/7 luminescence, 60 min. inhibition, % at 20 µM. 4% of 1,400 active;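 active = mean inhibition across replicates above about 26%, limit read from the data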;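 note: plate controls were DMSO with caspase-3 for no effect and DMSO wells lacking enzyme for full effect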
UBC13 conf: confirmation of human UBC13 polyubiquitin inhibitors. shares compounds with UBC13 polyUb. UBC13 polyubiquitination, TR-FRET, biochemical. inhibition, % at 10 µM. 68% of 1,400 active. AID 488859; in the data active = inhibition above about 45%; inconclusive = no clear call, values can overlap the other calls
The depositor's hits bear a star; ? = inconclusive; / = no result shown.

SMILES | Apaf-1 inh | PREPL inh | ZTA counter | UBC13 polyUb | EBNA-1 inhibitor | Casp3 counter | UBC13 conf
Cc1ccc2[nH]c3c(N4CCOCC4)ncnc3c2c1 | 2.9 | 12.5 | 5.8 | 6.5 | -0.9 | / | /
Cc1c(NC(=O)CCCN2C(=O)c3cccc4cccc(c34)C2=O)c(=O)n(-c2ccccc2)n1C | 2.1 | 10.6 | -1.7 | 80.9* | 5.6 | 3.3 | 94.4*
CC[C@@H](C)[C@@H](C(=O)N1CCNCC1)n1cc(CCC(=O)O)nn1 | -2.9 | -4.9 | 16.9 | 4.4 | 4.2 | / | /
COc1ccc(-c2cc(C#N)nc(N3CCNCC3)n2)cc1 | -4.6 | -60.0 | 6.5 | 98.2* | 7.8 | -3.3 | 73.7*
CCOc1cc(CNCCc2ccc(S(N)(=O)=O)cc2)ccc1OCc1ccc(Cl)cc1 | 6.1 | 17.1 | 0.3 | 58.5* | 7.8 | 8.1 | 65.8*
Cc1cccc(OCC(=O)N/N=C\c2cn(C)c3ccccc23)c1 | 19.7 | 11.1 | -1.6 | 9.9 | -0.6 | / | /
Cc1ccc(N(C(=O)c2snc(C(N)=O)c2N)C(C(=O)NC2CCCC2)c2ccco2)cc1 (stereo not given) | 15.1 | / | / | 80.0* | / | -4.3 | 91.9*
CCOc1ccc2nc(NC(=O)c3cnccn3)sc2c1 | -0.7 | -2.3 | -1.6 | -8.4 | -3.4 | / | /
Cc1cc(SCC(=O)NC(=O)c2cccn2C)nc2ccccc12 | -30.0 | 0.7 | -4.9 | 55.8* | -5.3 | -1.9 | 67.5*
CCN(CC)c1ncnc2sc3c(c12)CCC3 | 9.2 | 6.4 | -1.5 | 8.1 | 8.1 | / | /
COc1ccc(C[C@@H]2CN3C(=NC[C@@H]3Cc3ccc(O)cc3)N2C[C@H](C)NC(=O)CCC2CCCCC2)cc1 | 30.1 | 6.6 | 7.5 | 56.2* | 11.1 | -0.4 | 38.3
NC(=O)c1ccc(Cn2c(C(=O)c3cc(Cl)c(N)c(Cl)c3)c3ccccc3[n+]2[O-])cc1 | 16.1 | -0.7 | 1.2 | 98.5* | 1.1 | 0.1 | 94.6*
O=C1c2cc(Cl)ccc2OC2(CCNCC2)C12CC(c1ccc(Cl)cc1)=NO2 (stereo not given) | 20.5 | -34.2 | -16.2 | 48.4* | 4.8 | 2.7 | 41.4
Cc1cccc(OCCCC(=O)NNC(=O)c2ccccn2)c1 | -8.3 | 19.6 | 1.4 | 75.3* | / | -3.2 | 16.5
COc1ccc2cc(-c3nc4ccccc4n3C)c(=O)oc2c1 | -6.1 | 8.5 | 3.2 | 7.9 | -10.6 | / | /
CC1(c2nnc(-c3cccc(Cl)c3)o2)CC(c2ccccc2)=NO1 (stereo not given) | 12.7 | 1.8 | -19.4 | 10.1 | -1.8 | / | /
O=C(NNC(=O)c1nn(-c2ccc(F)cc2)ccc1=O)c1ccccc1Cl | 0.5 | 16.6 | 15.5 | 80.9* | 11.3 | -3.7 | 91.0*
CC[C@H](C)[C@@H](C(=O)NCCCCCCCCCCC(=O)N1CCNCC1)n1cc(CCCCN=C(N)N)nn1 | 24.0 | 8.6 | 1.9 | 48.6* | 15.5 | 1.8 | 23.7
CN1CCCC(CC2c3ccccc3Sc3ccccc32)C1 (stereo not given) | 23.2 | -47.4 | -17.0 | 46.3* | -1.4 | -0.5 | 27.0
COc1ccc(C(=O)c2c3ccc(OC)cc3[n+]([O-])n2CCCC(N)=O)cc1 | 5.0 | 5.5 | 3.2 | 0.0 | 16.3 | / | /
COc1ccc(CCN(C)C(=O)c2ccc(COc3ccccc3)o2)cc1OC | 66.3* | 13.7 | -0.2 | 46.0* | -5.9 | -3.2 | 82.1*
COc1ccc(N(C(=O)c2snc(C(N)=O)c2N)C(C(=O)NC2CCCC2)c2ccc3ncccc3c2)cc1 (stereo not given) | 15.1 | 25.5 | -2.1 | 48.5* | 14.9 | -0.6 | 47.5*
Oc1ccc(C[C@@H]2CNCCN2CCCCC2CCCCC2)cc1 | 38.8 | -11.8 | -16.2 | 59.4* | -1.3 | -4.5 | 47.8*
C/C(=C\c1ccccc1)CN1CCC(C(=O)N2CCCCC2)CC1 | -11.0 | 27.0 | 6.9 | -2.1 | 7.1 | / | /
CC1CCCCN1CCCNC(=O)c1ccc(Br)cc1 (stereo not given) | 0.2 | 13.7 | -11.1 | -4.5 | -0.5 | / | /
SMILES | Apaf-1 inh | PREPL inh | ZTA counter | UBC13 polyUb | EBNA-1 inhibitor | Casp3 counter | UBC13 conf
O=C(C[n+]1cc(-c2ccc(Cl)cc2)n2c1CCCCC2)c1ccccc1 | 4.7 | 32.0 | -16.0 | -0.3 | -11.4 | / | /
NC(=O)CSc1nnc(-c2ccc3c(c2)OCO3)o1 | 4.4 | 13.4 | 19.4 | 0.1 | -7.4 | / | /
N/C(=N\OC(=O)COc1ccc2ccccc2c1)c1ccncc1 | 9.8 | -13.8 | 7.4 | 4.7 | 2.7 | / | /
CCOc1ccc(N(C(=O)c2snc(C(N)=O)c2N)C(CC)C(=O)NC2CCCC2)cc1 (stereo not given) | 19.9 | -1.1 | -6.7 | 78.5* | 7.1 | 2.8 | 82.1*
CCNC(=S)NNC(=O)c1ccccn1 | -3.4 | 12.2 | -3.0 | 90.1* | -14.8 | -1.4 | 87.4*
CCOc1ccc(NC(=O)Cn2c(=O)n(CCCC(=O)NC3CCN(Cc4ccccc4)CC3)c(=O)c3ccccc32)cc1 | 13.2 | 9.9 | 6.9 | 91.8* | 8.0 | -0.8 | 96.8*
CCCN1CCN(C(=O)CCS(=O)(=O)c2cc3c(cc2Cl)NC(=O)CO3)CC1 | 0.6 | -1.8 | 3.4 | 1.4 | 3.8 | / | /
CNC(=S)Nc1ccc(Cc2ccncc2)cc1 | -7.8 | -8.2 | 2.7 | 4.1 | -17.1 | / | /
O=[N+]([O-])c1cc(S(=O)(=O)NCCN2CCOCC2)ccc1Sc1nnnn1-c1ccccc1 | 4.0 | -1.1 | -8.5 | -9.5 | -6.4 | / | /
C#CCOCCOCCOCCNc1nc(N2CCOCC2)nc(N2CCN(C(=O)CCCCCCCCCCNC(=O)[C@@H]([C@H](C)CC)n3cc(CCCCCN)nn3)CC2)n1 | 19.6 | 15.5 | 1.7 | 70.3* | -3.4 | 1.7 | 64.3*
CCOc1ncccc1C(=O)OCC(=O)NCCc1ccc(S(N)(=O)=O)cc1 | -0.6 | 7.3 | 7.7 | 5.4 | / | / | /
CN(Cc1ccccc1)C(=O)COC(=O)c1cc(-c2ccc(Cl)s2)nc2ccccc12 | 14.2 | -19.7 | 8.0 | 51.3* | 9.4 | -1.6 | ?
Cc1cccc(OCCCC(=O)NNC(=O)c2ccncc2)c1 | 2.4 | / | / | 1.1 | / | / | /
CN1CCN(CCCNC(=O)c2ccc(/C=C3\Oc4ccccc4N(Cc4ccccc4F)C3=O)cc2)CC1 | 38.0 | -91.5 | 23.2 | 45.4* | 4.3 | -4.1 | 51.6*
Cc1nn2c(nc(N3CCOCC3)c3ccccc32)c1C=C(C#N)C#N | 4.8 | 0.2 | -4.5 | 47.2* | -9.9 | -3.6 | 45.7*
C[C@]12c3[nH]c4cc(-c5ccco5)ccc4c3CCN1C(=O)[C@@H](CC(=O)NCCCn1ccnc1)C[C@@H]2C(=O)N1CCCCC1 | 17.4 | / | / | / | / | / | /
